{"source": "ChEMBL document CHEMBL1156469", "about": "(2007)", "system": "Rattus norvegicus", "experiment": "Antiapoptotic activity against osteoblasts in ovariectomized Wistar rat at 0.1 mg/kg after 10 weeks", "format": "functional, organism-based", "parameters": "dose 0.1 mg/kg", "outline": "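After 10 weeks, lumbar vertebrae were removed. Apoptotic osteoblasts were detected by TUNEL staining (Klenow FragEL) in undecalcified, plastic-embedded sections. Values are means ± S.D.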", "note": "Calls of active or inactive are those of the source. The calls are words filed in the database; no cut-off is given here."}
{"molecule": "C[C@]12CC[C@@H]3c4ccc(O)cc4CC[C@H]3[C@@H]1CC[C@@H]2O", "values": [{"measurement": "Activity", "result": "Active"}]}
